SIAE inh: inhibitors of human sialic acid acetylesterase SIAE | Q9HAT2 | SIAE FP-Rh probe binding, fluorescence polarization | inhibition, % at 9.66 µM | actives 0.69% (n = 370,000) | AID 1053197;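 active = inhibition above a cutoff: mean of compounds within the control limits plus 3 SD of those, cut at about 17% in these data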;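 also: 0% = plate median of compound wells and 100% = probe without SIAE protein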
JMJD2C inh: human JMJD2C demethylase inhibition; GST-JMJD2C(1-420) H3K9me3 demethylation, DELFIA europium; inhibition, % at 2.35 µM; actives 0.069% (n = 330,000); AID 2099;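 active = more than half of a compound's replicate wells show inhibition beyond 50%, single wells judged on their own value; inconclusive = some, but no more than half, of replicates pass 50% inhibition; inactive = no replicate passes 50% inhibition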;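 also: signal counts dimethyl H3K9 product captured on neutravidin plate; 0% = median of DMSO wells and 100% = 0.3 times that DMSO median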
mABHD4 FP: inhibits mouse alpha/beta hydrolase domain 4; Q8VD66; purified mABHD4, FP-Rh probe fluorescence polarization; inhibition, % at 8.92 µM; actives 0.54% (n = 370,000);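 active = inhibition exceeding the mean over every tested compound plus 3 SD, cut at about 30% in these data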;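 also: 0% = plate median of compound wells and 100% = S159A mutant with DMSO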
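Test system: mABHD4 protein; Read-out basis: % inhibition; Incubation: 45 min + 60 min at 25 °C; Repeats: single replicate; Technique: fluorescence polarization with parallel and perpendicular emission, 525/598 nm; Compound: 8.92 µM, single dose; Benchmarks: full inhibition S159A mutant plus DMSO, zero as sample-well median.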
PRMT1 FP inh: inhibitors of human PRMT1; Q99873; recombinant PRMT1, activity-based probe fluorescence polarization; inhibition, % at 2.79 µM; actives 1.3% (n = 370,000); AID 652257;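 active = inhibition above about 21% made by adding two undisclosed values, limit read from the data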
Target sequence (Q99873 whole entry, looked up): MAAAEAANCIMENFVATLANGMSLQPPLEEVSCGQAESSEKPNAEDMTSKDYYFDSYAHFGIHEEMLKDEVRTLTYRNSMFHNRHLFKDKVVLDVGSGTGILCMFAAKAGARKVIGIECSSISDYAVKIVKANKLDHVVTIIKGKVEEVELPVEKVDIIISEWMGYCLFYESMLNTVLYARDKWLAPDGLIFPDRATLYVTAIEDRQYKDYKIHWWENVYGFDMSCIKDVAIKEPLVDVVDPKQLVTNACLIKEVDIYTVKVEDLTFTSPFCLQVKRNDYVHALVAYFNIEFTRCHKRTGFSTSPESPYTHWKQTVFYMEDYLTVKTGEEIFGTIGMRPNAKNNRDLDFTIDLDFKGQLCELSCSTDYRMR
HTRA1 inh: HTRA1 (human) protease inhibition. recombinant HTRA1, FP-rhodamine activity-based probe, fluorescence polarization. actives 0.5% (n = 340,000). inhibition, % at 5.96 µM. Q92743; in the data active = inhibition above about 36%;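 also: 0% = enzyme with DMSO and 100% = wells lacking enzyme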
PRMT1 confirm: confirmation of human PRMT1 inhibitors; shares compounds with PRMT1 FP inh; recombinant His-PRMT1, activity-based probe fluorescence polarization; inhibition, % at 2.79 µM; actives 42% (n = 3,300); AID 687036;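 active = mean inhibition across replicates above the hit cutoff derived for the earlier primary screen, cut at about 22% in these data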
* marks the source's active call; other numbers are inactive results; ? = inconclusive; nt = not tested or not shown. In the library only some 2.4% were active in any assay of this set; here they are far more common.

SMILES | SIAE inh | JMJD2C inh | mABHD4 FP | PRMT1 FP inh | HTRA1 inh | PRMT1 confirm
COc1ccc(N2C(=O)CC(N3CCN(c4ccccc4F)CC3)C2=O)cc1 (stereo unspecified) | -4 | -14 | -8 | 3 | -2 | nt
CCN(C)C1CN(Cc2cn(Cc3ccc(C(F)(F)F)cc3)nn2)S(=O)(=O)C1 (stereo unspecified) | -2 | nt | -3 | 4 | nt | nt
COc1cc(OC)c(C2CC(=O)N3CN(c4ccc(C)cc4)CSC3=C2C#N)cc1OC (stereo unspecified) | -4 | -5 | 17 | 62* | -3 | 93*
CC(Sc1nc(N)cc(=O)[nH]1)C(=O)Nc1cccc(Cl)c1 (stereo unspecified) | -10 | -5 | -4 | 2 | -9 | nt
O=C(CS(=O)CC(=O)Nc1ccccc1-c1ccccc1)Nc1ccc(F)cc1 (stereo unspecified) | -3 | 0 | -10 | 6 | 4 | nt
O=C(NCCO)C1(C(=O)C2CC2)CC(c2ccccc2C(F)(F)F)=NO1 (stereo unspecified) | -3 | nt | 3 | 0 | nt | nt
CCOC(=O)C1NC(=O)CC1c1ccccc1 (stereo unspecified) | 6 | 2 | -14 | -1 | 1 | nt
CC1CCCN1c1ccnc2cc(Cl)ccc12 (stereo unspecified) | -1 | nt | -11 | 11 | nt | nt
O=C1CC(N2CCOCC2)C(=O)N1c1ccccc1Cl (stereo unspecified) | -6 | -1 | -1 | 26* | 8 | 2
CCc1c(O)nc(SCC(=O)Nc2nc3ccccc3s2)n(C2CCCCC2)c1=O | -4 | 5 | -7 | 45* | 0 | 50*
c1cc(SSc2ccncc2)ccn1 | 7 | -8 | 7 | 87* | 3 | 83*
O=C(CSCc1ccco1)Nc1cc(C(F)(F)F)ccc1N1CCOCC1 | 4 | 45 | -1 | 66* | -3 | 40*
O=C(CN(C(=O)OCC1c2ccccc2-c2ccccc21)[C@@H](Cc1ccccc1)C(=O)O)OCc1ccc(C(=O)NCc2ccccc2)cc1 | -1 | nt | -21 | 1 | nt | nt
CC(=O)Nc1ccc(S(=O)(=O)NC(C)C(=O)NC(C)c2ccccc2)cc1 (stereo unspecified) | -3 | 7 | 2 | 44* | -3 | 55*
S=c1[nH]cc(-c2ccccc2)n1-c1ccccc1 | -3 | -1 | 2 | 34* | 1 | 12
O=C(CC(SCCO)c1ccc2c(c1)OCO2)c1cccs1 (stereo unspecified) | -3 | 11 | -9 | 30* | -9 | 32*
CNc1ccc(-c2cccc(C(=O)N3CCOCC3)c2)cn1 | -4 | nt | 0 | -2 | nt | nt
O=C(NCc1ccc2c(c1)OCO2)c1nc(S(=O)(=O)Cc2ccccc2)ncc1Cl | -2 | -15 | -6 | 25* | 3 | 17
NC(=O)c1sc2nc(-c3ccco3)ccc2c1N | 0 | 0 | 25 | 51* | 8 | 17
Cc1ccc(S(=O)(=O)Nc2ccc3c(c2)CC(=O)N([C@H](C)CO)C[C@@H](C)[C@H](CN(C)S(=O)(=O)c2ccccc2)O3)cc1 | 3 | 32 | 1 | -1 | 1 | nt
Cc1cc(NC(=O)CN2CCN(S(=O)(=O)c3ccc(Cl)cc3)CC2)no1 | -1 | 5 | -3 | -2 | -4 | nt
Cc1ccc(NC(=O)CSc2sc3c(O)cc(=O)[nH]c3c2C#N)c(F)c1 | -30 | 17 | -2 | 12 | -26 | nt
CN(C)S(=O)(=O)c1cccc(-n2sc3ccccc3c2=O)c1 | -16 | nt | -41 | 102* | -9 | 95*
CCOC(=O)[C@]12CCC=C1N(Cc1ccc(Cl)cc1Cl)C(=O)[C@H](CC(=O)NCc1ccc(C)o1)C2 | -5 | nt | -10 | 35* | nt | -3
CN1CC=C2C(C#N)=C(N)C(C#N)(C#N)C(Cc3ccccc3)C2C1 (stereo unspecified) | 7 | -2 | 9 | 45* | 15 | 11
SMILES | SIAE inh | JMJD2C inh | mABHD4 FP | PRMT1 FP inh | HTRA1 inh | PRMT1 confirm
N#Cc1cccc(N=c2ssnc2Cl)c1 | 8 | -7 | -3 | 100* | nt | 92*
Cc1ccccc1CS(=O)(=O)c1nnc([C@H](Cc2ccccc2)NC(=O)OC(C)(C)C)o1 | 2 | -6 | 10 | 38* | -4 | 26*
COc1ccc(C(=O)Nc2ccc3c(c2)C(=O)N(C)[C@H]2CC[C@H](CC(=O)NCC4CC4)O[C@@H]2CO3)cc1 | 3 | nt | 10 | -1 | nt | nt
COCCN(C(=O)CSc1nnc(-c2ccccc2C)n1C)c1c(N)n(Cc2ccccc2)c(=O)[nH]c1=O | 15 | nt | -1 | 28* | -1 | 33*
CNC(=O)OCc1nc(SSC(C)(C)C)n(C)c1COC(=O)NC | -4 | nt | 6 | -4 | -2 | nt
COc1ccc2ccc(OC)c(/C=N/NC(=O)c3cc4ccccc4o3)c2c1 | -80 | nt | -56 | -4 | -95 | nt
OC(c1ccc(Cl)c(F)c1)c1ncc(-c2cccc(F)c2)[nH]1 (stereo unspecified) | 2 | nt | -6 | -4 | nt | nt
Cc1ccc(/C=[N+](\[O-])c2ccccc2C)o1 | 2 | 0 | 0 | 30* | 3 | -3
C=C(C)CNC(=S)NN=C1c2ccccc2-c2ccccc21 | nt | 3 | nt | nt | -36 | nt
CCOC(=O)c1c(-c2ccc(C)o2)csc1NC(=S)NC(=O)N(C)C | 4 | -2 | 2 | 80* | -5 | 12
COc1ccc2c(c1OC)OCC2C (stereo unspecified) | -1 | nt | -3 | 2 | 0 | nt
Cc1ccc(NC(=O)CSCC(=O)Nc2cc(C(F)(F)F)ccc2N2CCOCC2)cc1 | nt | -1 | nt | nt | -15 | nt
O=C(Nc1nc(-c2ccco2)c(-c2ccco2)s1)c1c(F)cccc1Cl | -7 | 3 | 5 | 54* | 26 | 19
Cc1c(Cl)ccc2c(C(O)CBr)cc(-c3ccccc3)nc12 (stereo unspecified) | -8 | nt | -42 | 1 | -63 | nt
O=C(CCNS(=O)(=O)c1ccccc1)NNC(=O)C1COc2ccccc2O1 (stereo unspecified) | 2 | -3 | 3 | 6 | 3 | nt
COc1ccc2c3c(ccc2c1)C(=O)/C(=C/O)CC3 | 6 | nt | 27 | 30* | 38* | 24*
Cc1ccc(C2C3=C(CC(C)(C)CC3=O)Nc3[nH]c(=S)[nH]c(=O)c32)cc1 (stereo unspecified) | -7 | -67 | 1 | 52* | -6 | 5
Cc1ccc(-c2cc(-c3ccc(C)o3)nc(N)c2C#N)cc1 | -3 | -4 | 0 | 58* | 8 | 79*
COCCNC(=O)C[C@H]1CC[C@H]2[C@@H](COc3ccc(NS(=O)(=O)c4ccc(Cl)cc4)cc3C(=O)N2C)O1 | -2 | nt | 8 | 0 | nt | nt
CCCc1ccc(S(=O)(=O)N/N=C(/C)c2ccc3c(c2)OCO3)cc1 | 0 | 3 | -7 | 2 | -10 | nt
COCc1cc(C)c(C#N)c(=S)[nH]1 | nt | -2 | nt | nt | -1 | nt
Cc1nc2ccc(S(=O)(=O)NCC(=O)NCc3ccc4c(c3)OCO4)cc2s1 | -9 | -5 | -8 | 49* | 0 | 1
Cc1ccc(C)c(NC(=O)Cn2nnc(-c3ccncc3)n2)c1 | 0 | nt | -1 | 4 | nt | nt
CN(C(=O)COC(=O)c1cc2ccccc2oc1=O)C1CCCCC1 | 4 | 22 | 5 | 27* | 5 | 4

Screening results: PubChem, several laboratories
